Reference: ChEMBL document CHEMBL1126044, “Affinity of human growth hormone-releasing factor (1-29)NH2 analogues for GRF binding sites in rat adenopituitary” (J Med Chem, 1992)
Square brackets hold non-standard residues; d marks the D form. Peptide text beside a SMILES is read from it. Aoc = NCCCCCCCC(=O)O

What was measured:
[1] = target: T1, Growth hormone-releasing hormone receptor (Rattus norvegicus, UniProt Q02644); experiment: Compound was tested to Inhibit [125I]-Growth hormone-releasing factor in rat adenopituitary homogenates
T1 sequence (Q02644 whole entry): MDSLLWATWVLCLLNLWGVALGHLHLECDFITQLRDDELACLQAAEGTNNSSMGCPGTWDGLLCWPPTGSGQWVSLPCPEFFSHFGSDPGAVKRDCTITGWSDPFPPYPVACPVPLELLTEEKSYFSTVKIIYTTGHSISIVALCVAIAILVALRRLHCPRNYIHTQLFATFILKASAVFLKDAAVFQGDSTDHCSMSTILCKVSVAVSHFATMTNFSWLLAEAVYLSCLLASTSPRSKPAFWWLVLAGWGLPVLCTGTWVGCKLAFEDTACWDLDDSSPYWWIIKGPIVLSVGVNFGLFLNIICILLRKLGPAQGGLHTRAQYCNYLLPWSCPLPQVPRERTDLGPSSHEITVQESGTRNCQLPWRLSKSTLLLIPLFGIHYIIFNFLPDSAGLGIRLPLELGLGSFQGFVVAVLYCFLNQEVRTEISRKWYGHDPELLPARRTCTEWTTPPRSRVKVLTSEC
Outline: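 Anterior pituitaries from 2-month-old male Sprague-Dawley rats homogenized in ice-cold 50 mM Tris-HCl pH 7.4 with 5 mM MgCl2, 5 mM EDTA. Homogenate (70–75 µg protein) incubated with 35–50 pM [125I-Tyr10]hGRF(1-44)NH2 and peptide at 0–1000 nM in Tris-HCl buffer pH 7.4 with 5 mM EDTA, 5 mM MgCl2, 0.42% BSA, 60 min at 23 °C. Nonspecific binding defined with 2.4 µM rGRF(1-29)NH2. Bound fraction separated by centrifugation and gamma-counted. IC50 fitted with LIGAND. Mean ± SEM of three experiments, each in duplicate or triplicate.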

[2] = target: T2, Growth hormone-releasing hormone receptor (Rattus norvegicus) (UniProt Q02644); experiment: Relative affinity compared to hGRF(1-29)NH2; format: functional
T2 sequence (whole entry): T1 sequence (Q02644 whole entry)
Outline: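 Radioligand competition in rat anterior pituitary homogenate using [125I-Tyr10]hGRF(1-44)NH2 at 35–50 pM and peptides at 0–1000 nM, 60 min at 23 °C. Relative affinity is the binding IC50 expressed as a percentage relative to hGRF(1-29)NH2.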

IC50 [1]	Activity [2]	Compound
> 1 µM		H-YADAIFTNSYRKVLGQLSALLQDIMSR-NH2
0.0095 µM		H-YADAIFTNSYRKVLGQLSARKLLQDISR-NH2 [listing 1 of 2 here]
0.095 µM		H-YADAIFTSYRKVLGQLSARKLLQDIMSR-NH2
	62%	H-YADAIFTNSYRKVLGQLSARKLLQDISR-NH2 [listing 2 of 2 here]
0.12 µM		H-YADAIFTNSYRKVLGQLSARKLLQDIR-NH2
> 1 µM		CC[C@H](C)[C@H](NC(=O)[C@H](C)NC(=O)[C@H](CC(=O)O)NC(=O)[C@H](C)NC(=O)[C@@H](N)Cc1ccc(O)cc1)C(=O)N[C@@H](Cc1ccccc1)C(=O)N[C@H](C(=O)N[C@@H](CC(N)=O)C(=O)N[C@@H](CO)C(=O)N[C@@H](Cc1ccc(O)cc1)C(=O)N[C@@H](CCCN=C(N)N)C(=O)N[C@@H](CCCCN)C(=O)NCCCCCCCC(=O)N[C@@H](CCC(N)=O)C(=O)N[C@@H](CC(C)C)C(=O)N[C@@H](CO)C(=O)N[C@@H](C)C(=O)N[C@@H](CCCN=C(N)N)C(=O)N[C@@H](CCCCN)C(=O)N[C@@H](CC(C)C)C(=O)N[C@@H](CC(C)C)C(=O)N[C@@H](CCC(N)=O)C(=O)N[C@@H](CC(=O)O)C(=O)N[C@H](C(=O)N[C@@H](CCSC)C(=O)N[C@@H](CO)C(=O)N[C@@H](CCCN=C(N)N)C(N)=O)[C@@H](C)CC)[C@@H](C)O (H-YADAIFTNSYRK[Aoc]QLSARKLLQDIMSR-NH2)
0.0169 µM		H-YADAIFTNSYRKVLGQLSARKLLQIMSR-NH2 [listing 1 of 2 here]
0.377 µM		H-ADAIFTNSYRKVLAQLSARKLLQDIMSR-NH2 [listing 1 of 2 here]
0.0072 µM		H-YADAIFTNSYRKVLGQLSARKLLQDIMR-NH2
	41%	CC[C@H](C)[C@H](NC(=O)[C@H](C)NC(=O)[C@H](CC(=O)O)NC(=O)[C@H](C)NC(=O)[C@H](Cc1ccc(O)cc1)NC(=O)CCCN)C(=O)N[C@@H](Cc1ccccc1)C(=O)N[C@H](C(=O)N[C@@H](CC(N)=O)C(=O)N[C@@H](CO)C(=O)N[C@@H](Cc1ccc(O)cc1)C(=O)N[C@@H](CCCN=C(N)N)C(=O)N[C@@H](CCCCN)C(=O)N[C@H](C(=O)N[C@@H](CC(C)C)C(=O)NCC(=O)N[C@@H](CCC(N)=O)C(=O)N[C@@H](CC(C)C)C(=O)N[C@@H](CO)C(=O)N[C@@H](C)C(=O)N[C@@H](CCCN=C(N)N)C(=O)N[C@@H](CCCCN)C(=O)N[C@@H](CC(C)C)C(=O)N[C@@H](CC(C)C)C(=O)N[C@@H](CCC(N)=O)C(=O)N[C@@H](CC(=O)O)C(=O)N[C@H](C(=O)N[C@@H](CCSC)C(=O)N[C@@H](CO)C(=O)N[C@@H](CCCN=C(N)N)C(N)=O)[C@@H](C)CC)C(C)C)[C@@H](C)O
> 1 µM		CC[C@H](C)[C@H](NC(=O)[C@H](C)NC(=O)[C@H](CC(=O)O)NC(=O)[C@H](C)NC(=O)[C@@H](N)Cc1ccc(O)cc1)C(=O)N[C@@H](Cc1ccccc1)C(=O)N[C@H](C(=O)N[C@@H](CC(N)=O)C(=O)N[C@@H](CO)C(=O)N[C@@H](Cc1ccc(O)cc1)C(=O)N[C@@H](CCCNC(=N)N)C(=O)N[C@@H](CCCCN)C(=O)N[C@H](C(=O)N[C@@H](CC(C)C)C(=O)NCC(=O)N[C@@H](CCC(N)=O)C(=O)N[C@@H](CC(C)C)C(=O)N[C@@H](CO)C(=O)NCCCCCCCC(=O)N[C@@H](CC(C)C)C(=O)N[C@@H](CC(C)C)C(=O)N[C@@H](CCC(N)=O)C(=O)N[C@@H](CC(=O)O)C(=O)N[C@H](C(=O)N[C@@H](CCSC)C(=O)N[C@@H](CO)C(=O)N[C@@H](CCCNC(=N)N)C(N)=O)[C@@H](C)CC)C(C)C)[C@@H](C)O (H-YADAIFTNSYRKVLGQLS[Aoc]LLQDIMSR-NH2)
0.0066 µM		CC[C@H](C)[C@H](NC(=O)[C@H](C)NC(=O)[C@H](CC(=O)O)NC(=O)[C@H](C)NC(=O)[C@H](Cc1ccc(O)cc1)NC(=O)CCCCCN)C(=O)N[C@@H](Cc1ccccc1)C(=O)N[C@H](C(=O)N[C@@H](CC(N)=O)C(=O)N[C@@H](CO)C(=O)N[C@@H](Cc1ccc(O)cc1)C(=O)N[C@@H](CCCNC(=N)N)C(=O)N[C@@H](CCCCN)C(=O)N[C@H](C(=O)N[C@@H](CC(C)C)C(=O)NCC(=O)N[C@@H](CCC(N)=O)C(=O)N[C@@H](CC(C)C)C(=O)N[C@@H](CO)C(=O)N[C@@H](C)C(=O)N[C@@H](CCCNC(=N)N)C(=O)N[C@@H](CCCCN)C(=O)N[C@@H](CC(C)C)C(=O)N[C@@H](CC(C)C)C(=O)N[C@@H](CCC(N)=O)C(=O)N[C@@H](CC(=O)O)C(=O)N[C@H](C(=O)N[C@@H](CCSC)C(=O)N[C@@H](CO)C(=O)N[C@@H](CCCNC(=N)N)C(N)=O)[C@@H](C)CC)C(C)C)[C@@H](C)O
	1.5%	H-ADAIFTNSYRKVLAQLSARKLLQDIMSR-NH2 [listing 2 of 2 here]
	33%	H-YADAIFTNSYRKVLGQLSARKLLQIMSR-NH2 [listing 2 of 2 here]
0.0452 µM		H-YADAIFTNSYRKVLGQLSARKLLDIMSR-NH2
0.0176 µM		CC[C@H](C)[C@H](NC(=O)[C@H](C)NC(=O)[C@H](CC(=O)O)NC(=O)[C@H](C)NC(=O)[C@H](Cc1ccc(O)cc1)NC(C)=O)C(=O)N[C@@H](Cc1ccccc1)C(=O)N[C@H](C(=O)N[C@@H](CC(N)=O)C(=O)N[C@@H](CO)C(=O)N[C@@H](Cc1ccc(O)cc1)C(=O)N[C@@H](CCCNC(=N)N)C(=O)N[C@@H](CCCCN)C(=O)N[C@H](C(=O)N[C@@H](CC(C)C)C(=O)NCC(=O)N[C@@H](CCC(N)=O)C(=O)N[C@@H](CC(C)C)C(=O)N[C@@H](CO)C(=O)N[C@@H](C)C(=O)N[C@@H](CCCNC(=N)N)C(=O)N[C@@H](CCCCN)C(=O)N[C@@H](CC(C)C)C(=O)N[C@@H](CC(C)C)C(=O)N[C@@H](CCC(N)=O)C(=O)N[C@@H](CC(=O)O)C(=O)N[C@H](C(=O)N[C@@H](CCSC)C(=O)N[C@@H](CO)C(=O)N[C@@H](CCCNC(=N)N)C(N)=O)[C@@H](C)CC)C(C)C)[C@@H](C)O
> 1 µM		CC[C@H](C)[C@H](NC(=O)[C@H](C)NC(=O)[C@H](CC(=O)O)NC(=O)[C@H](C)NC(=O)[C@@H](N)Cc1ccc(O)cc1)C(=O)N[C@@H](Cc1ccccc1)C(=O)N[C@H](C(=O)N[C@@H](CC(N)=O)C(=O)N[C@@H](CO)C(=O)N[C@@H](Cc1ccc(O)cc1)C(=O)N[C@@H](CCCNC(=N)N)C(=O)N[C@@H](CCCCN)C(=O)N[C@H](C(=O)N[C@@H](CC(C)C)C(=O)NCC(=O)NCCCCCCCC(=O)N[C@@H](C)C(=O)N[C@@H](CCCNC(=N)N)C(=O)N[C@@H](CCCCN)C(=O)N[C@@H](CC(C)C)C(=O)N[C@@H](CC(C)C)C(=O)N[C@@H](CCC(N)=O)C(=O)N[C@@H](CC(=O)O)C(=O)N[C@H](C(=O)N[C@@H](CCSC)C(=O)N[C@@H](CO)C(=O)N[C@@H](CCCNC(=N)N)C(N)=O)[C@@H](C)CC)C(C)C)[C@@H](C)O (H-YADAIFTNSYRKVLG[Aoc]ARKLLQDIMSR-NH2)
> 1 µM		H-YADAIFTNSYRKVLGQLSARLLQDIMSR-NH2
0.0056 µM		CC[C@H](C)[C@H](NC(=O)[C@H](C)NC(=O)[C@H](CC(=O)O)NC(=O)[C@H](C)NC(=O)[C@@H](N)Cc1ccc(O)cc1)C(=O)N[C@@H](Cc1ccccc1)C(=O)N[C@H](C(=O)N[C@@H](CC(N)=O)C(=O)N[C@@H](CO)C(=O)N[C@@H](Cc1ccc(O)cc1)C(=O)N[C@@H](CCCNC(=N)N)C(=O)N[C@@H](CCCCN)C(=O)N[C@H](C(=O)N[C@@H](CC(C)C)C(=O)NCC(=O)N[C@@H](CCC(N)=O)C(=O)N[C@@H](CC(C)C)C(=O)N[C@@H](CO)C(=O)N[C@@H](C)C(=O)N[C@@H](CCCNC(=N)N)C(=O)N[C@@H](CCCCN)C(=O)N[C@@H](CC(C)C)C(=O)N[C@@H](CC(C)C)C(=O)N[C@@H](CCC(N)=O)C(=O)N[C@@H](CC(=O)O)C(=O)N[C@H](C(=O)N[C@@H](CCSC)C(=O)N[C@@H](CO)C(=O)N[C@@H](CCCNC(=N)N)C(N)=O)[C@@H](C)CC)C(C)C)[C@@H](C)O
0.0137 µM		CC[C@H](C)[C@H](NC(=O)[C@H](C)NC(=O)[C@H](CC(=O)O)NC(=O)[C@H](C)NC(=O)[C@H](Cc1ccc(O)cc1)NC(=O)CCCN)C(=O)N[C@@H](Cc1ccccc1)C(=O)N[C@H](C(=O)N[C@@H](CC(N)=O)C(=O)N[C@@H](CO)C(=O)N[C@@H](Cc1ccc(O)cc1)C(=O)N[C@@H](CCCNC(=N)N)C(=O)N[C@@H](CCCCN)C(=O)N[C@H](C(=O)N[C@@H](CC(C)C)C(=O)NCC(=O)N[C@@H](CCC(N)=O)C(=O)N[C@@H](CC(C)C)C(=O)N[C@@H](CO)C(=O)N[C@@H](C)C(=O)N[C@@H](CCCNC(=N)N)C(=O)N[C@@H](CCCCN)C(=O)N[C@@H](CC(C)C)C(=O)N[C@@H](CC(C)C)C(=O)N[C@@H](CCC(N)=O)C(=O)N[C@@H](CC(=O)O)C(=O)N[C@H](C(=O)N[C@@H](CCSC)C(=O)N[C@@H](CO)C(=O)N[C@@H](CCCNC(=N)N)C(N)=O)[C@@H](C)CC)C(C)C)[C@@H](C)O
0.0442 µM		H-ADAIFTSSYRRILGQLYARKLLHEIMNR-NH2
